Test results as given in ChEMBL document CHEMBL4385611, “Difluoromethylene at the γ-Lactam α-Position Improves 11-Deoxy-8-aza-PGE1 Series EP4 Receptor Binding and Activity: 11-Deoxy-10,10-difluoro-8-aza-PGE1 Analog (KMN-159) as a Potent EP4 Agonist” (J Med Chem, 2019).

Columns and labels:
[1] = Apparent permeability across apical to basolateral side in MDCK-MDR1 cells assessed as drug recovery; assay type: ADME, cell-based, Canis lupus familiaris; details: dog, read-out: Drug recovery
[2] = Chemical stability of the compound assessed as drug recovery under Co-60 gamma irradiation condition; assay type: physicochemical
Summary of the method: (§1)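 Compound solution in PBS, pH 7.4, held at 4 °C, tested as plain aqueous solution and after autoclaving. A separate sample was exposed to Co-60 gamma irradiation. Read-out is percent of compound recovered.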

[3] = Chemical stability in PBS buffer at pH 7.4 assessed as compound recovery at 4 degC; assay type: physicochemical; summary of the method: as §1
[4] = Chemical stability in PBS buffer at pH 7.4 assessed as compound recovery at 4 degC under autoclave condition; assay type: physicochemical; summary of the method: as §1
[5] = target: Prostaglandin E2 receptor EP2 subtype (Homo sapiens, UniProt P43116); test: Agonist activity at human EP2 receptor expressed in HEK293T/17 cells assessed as increase in GalphaS-mediated CREB activation at 10 uM measured after 6 to 24 hrs by SEAP reporter gene-based chemiluminescence assay relative to control; assay type: functional, cell-based
Chain of Prostaglandin E2 receptor EP2 subtype (P43116 whole entry): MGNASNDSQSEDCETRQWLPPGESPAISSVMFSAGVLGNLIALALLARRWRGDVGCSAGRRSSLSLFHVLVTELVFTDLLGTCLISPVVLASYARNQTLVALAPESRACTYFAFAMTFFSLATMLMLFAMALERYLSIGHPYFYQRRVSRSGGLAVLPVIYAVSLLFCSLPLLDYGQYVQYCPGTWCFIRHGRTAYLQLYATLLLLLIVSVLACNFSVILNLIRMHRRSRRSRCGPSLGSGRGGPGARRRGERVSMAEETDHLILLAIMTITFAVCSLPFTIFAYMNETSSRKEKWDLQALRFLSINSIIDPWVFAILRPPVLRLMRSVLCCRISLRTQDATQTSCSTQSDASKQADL

recovery [1] [%] | Drug recovery [2] [%] | Drug recovery [3] [%] | Drug recovery [4] [%] | Activity [5] [%] | SMILES
84 | 95 | 100 | 100 |  | CCC#CC[C@H](C)[C@H](O)/C=C/[C@H]1CC(F)(F)C(=O)N1CCCCCCC(=O)O
 |  |  |  | < 50 | CCC#CC[C@H](C)[C@H](O)/C=C/[C@H]1CCC(=O)N1CCCCCCC(=O)O
